Read-outs that look alike come from different tables or passages of the source.
Experiments:
[1] = Stability of analytes in rat plasma; type: physicochemical; details: n = 6
P-gp = assay: qRT-PCR mRNA expression in rat liver and intestine after 7 days of dosing; type: in vivo; details: after multiple doses
Method in brief: (§1)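 Rats (n = 6/group) gavaged daily for 7 days with test compound: 2.5 or 1 mg/kg in 0.5% CMC-Na, or 100 mg/kg in 0.5% CMC-Na with 5% DMSO. Liver and intestine harvested under chloral hydrate and stored at −80 °C. TRNzol RNA extraction; 1 μg RNA reverse-transcribed. qPCR: 95 °C 15 min, then 40 cycles of 95 °C 10 s/60 °C 32 s. […] reference; 2^−ΔΔCT.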

Ugt1a7 = assay: as above; type: in vivo; details: either the liver or the intestine of rats, after multiple doses
Method in brief: as §1

in vivo = type: in vivo, Sprague-Dawley (SD) rats; details: for AUC(0-t): AUC0–t; for AUC(0-inf): AUC0–∞; for MRT last: MRT0–t; for MRT inf: MRT0–∞; for half-life: t1/2, rats
[2] = ref Chen et al., 2021, Zhang et al.; cited from earlier work
Oatp1b2 = assay: qRT-PCR mRNA expression in rat liver after 7 days of dosing; type: in vivo; details: after multiple doses
Method in brief: as §1

[3] = type: in vivo, Sprague-Dawley (SD) rats; details: for AUC(0-t): AUC0–t; for AUC(0-t) / Cmax / MRT last / MRT inf / Tmax / half-life / CLz / Vz: n = 6; for MRT last: MRT0–t; for MRT inf: MRT0–∞; for half-life: t1/2, rats
Ugt2b7 = assay: qRT-PCR mRNA expression in rat liver and intestine after 7 days of dosing; type: in vivo; details: after administration for seven consecutive days
Method in brief: as §1

[4] = ref Lathia et al., 2006; cited from earlier work
[5] = tested on: patients with advanced HCC; details: ref Llovet et al., 2008, cited from earlier work
[6] = Autosampler (15 °C) for 6 h, nominal 10 ng/mL
[7] = Autosampler (15 °C) for 6 h, nominal 800 ng/mL
[8] = Autosampler (15 °C) for 6 h, nominal 1,500 ng/mL
[9] = Room temperature for 4 h, nominal 10 ng/mL
[10] = Room temperature for 4 h, nominal 800 ng/mL
[11] = Room temperature for 4 h, nominal 1,500 ng/mL
[12] = Three freeze–thaw cycles (−80 °C to 25 °C), nominal 10 ng/mL
[13] = Three freeze–thaw cycles (−80 °C to 25 °C), nominal 800 ng/mL
[14] = Three freeze–thaw cycles (−80 °C to 25 °C), nominal 1,500 ng/mL
[15] = −80 °C for 30 days, nominal 10 ng/mL
[16] = −80 °C for 30 days, nominal 800 ng/mL
[17] = −80 °C for 30 days, nominal 1,500 ng/mL
[18] = Sprague-Dawley, rat, in vivo, po, 1 mg/kg, rats, henagliflozin 1 mg/kg after sorafenib 100 mg/kg for 7 consecutive days, n = 6
[19] = Sprague-Dawley, rat, in vivo, po, 1 mg/kg, rats, henagliflozin 1 mg/kg oral, alone, n = 6
[20] = rats, henagliflozin 1 mg/kg after sorafenib 100 mg/kg for 7 consecutive days, n = 6
[21] = rats, henagliflozin and sorafenib, versus control group
[22] = Sprague-Dawley, rat, plasma, po, 100 mg/kg, rats, sorafenib 100 mg/kg after empagliflozin […] for 7 consecutive days
[23] = Sprague-Dawley, rat, plasma, po, 100 mg/kg, rats, sorafenib 100 mg/kg after henagliflozin 1 mg/kg for 7 consecutive days
[24] = Sprague-Dawley, rat, plasma, po, 100 mg/kg, rats, sorafenib 100 mg/kg by gavage, alone
[25] = rats, after empagliflozin, versus sorafenib alone group
[26] = rats, coadministered with henagliflozin, versus sorafenib alone
[27] = rats, sorafenib 100 mg/kg after empagliflozin […] for 7 consecutive days
[28] = rats, sorafenib 100 mg/kg after henagliflozin 1 mg/kg for 7 consecutive days
[29] = rats, sorafenib 100 mg/kg by gavage, alone

## CCOc1ccc(Cc2cc([C@@]34OC[C@@](CO)(O3)[C@@H](O)[C@H](O)[C@H]4O)ccc2Cl)cc1F [Henagliflozin]
[1]; [6]
  Stability: Accuracy (RE%): −4.33%
  Stability: Mean ± SD measured concentration: 9.57 ± 0.87 ng/mL
[1]; [7]
  Stability: Accuracy (RE%): −1.90%
  Stability: Mean ± SD measured concentration: 784.83 ± 31.98 ng/mL
[1]; [8]
  Stability: Accuracy (RE%): −4.22%
  Stability: Mean ± SD measured concentration: 1,436.67 ± 29.44 ng/ml
[1]; [9]
  Stability: Accuracy (RE%): −0.28%
  Stability: Mean ± SD measured concentration: 9.97 ± 0.73 ng/mL
[1]; [10]
  Stability: Accuracy (RE%): −4.63%
  Stability: Mean ± SD measured concentration: 763.00 ± 31.79 ng/mL
[1]; [11]
  Stability: Accuracy (RE%): −2.00%
  Stability: Mean ± SD measured concentration: 1,470.00 ± 59.67 ng/ml
[1]; [12]
  Stability: Accuracy (RE%): −1.70%
  Stability: Mean ± SD measured concentration: 9.83 ± 0.95 ng/mL
[1]; [13]
  Stability: Accuracy (RE%): −3.65%
  Stability: Mean ± SD measured concentration: 770.83 ± 18.66 ng/mL
[1]; [14]
  Stability: Accuracy (RE%): 0.56%
  Stability: Mean ± SD measured concentration: 1,508.33 ± 72.78 ng/ml
[1]; [15]
  Stability: Accuracy (RE%): −1.12%
  Stability: Mean ± SD measured concentration: 9.89 ± 0.95 ng/mL
[1]; [16]
  Stability: Accuracy (RE%): −1.35%
  Stability: Mean ± SD measured concentration: 789.17 ± 38.83 ng/mL
[1]; [17]
  Stability: Accuracy (RE%): −2.11%
  Stability: Mean ± SD measured concentration: 1,468.33± 53.45 ng/ml
P-gp; rat intestine
  decrease of mRNA expression of P-gp: 43.2%
P-gp; rat liver
  decrease of mRNA expression of P-gp: 27.1%
Ugt1a7
  change in the expression of Ugt1a7: no significant change
In vivo; [18]
  AUC(0-t): 3450 ng·h/mL
  AUC(0-inf): 3460 ng·h/mL
  MRT last: 9.36 ± 3.63 h
  MRT inf: 9.49 ± 3.57 h
  Tmax: 1.33 ± 1.36 h
In vivo; [19]
  AUC(0-t): 1920 ng·h/mL
  AUC(0-inf): 1950 ng·h/mL
  MRT last: 7.84 ± 1.68 h
  MRT inf: 8.49 ± 2.86 h
  Tmax: 3.25 ± 1.67 h
In vivo; Sprague-Dawley, rat, in vivo, po, 1 mg/kg, Cmax, rats, henagliflozin 1 mg/kg oral, alone, n = 6
  Cmax: 197 ± 36.9 ng/mL
In vivo; Sprague-Dawley, rat, in vivo, po, 1 mg/kg, henagliflozin 1 mg/kg after sorafenib 100 mg/kg for 7 consecutive days, n = 6
  half-life: 5.1 ± 1.31 h
In vivo; Sprague-Dawley, rat, in vivo, po, 1 mg/kg, henagliflozin 1 mg/kg oral, alone, n = 6
  half-life: 5.11 ± 3.62 h
In vivo; [20]
  CLz: 5 ± 0.83 mL/min/kg
  Vz: 2.25 ± 0.77 L/kg
In vivo; rats, henagliflozin 1 mg/kg oral, alone, n = 6
  CLz: 8.83 ± 1.7 mL/min/kg
In vivo; rats, henagliflozin and sorafenib versus control
  differences in Tmax, t1/2, Vz/F, MRT0–t and MRT0–∞ of henagliflozin: no significant differences
In vivo; [21]
  increase of AUC0–t of henagliflozin: 79.1%
  increase of AUC0–∞ of henagliflozin: 77.7%
[2]
  eliminated by the fecal route: 50%
  eliminated by the renal route: 30%
Oatp1b2
  decrease of mRNA expression of Oatp1b2: 38.4%

## CNC(=O)c1cc(Oc2ccc(NC(=O)Nc3ccc(Cl)c(C(F)(F)F)c3)cc2)ccn1 [Sorafenib]
[3]; Sprague-Dawley, rat, plasma, po, 100 mg/kg
  AUC(0-inf): 20600 ng·h/mL
[3]; [22]
  AUC(0-t): 37000 ng·h/mL
  Cmax: 1860 ng/mL
  MRT last: 28.7 ± 11.5 h
[3]; [23]
  AUC(0-t): 33500 ng·h/mL
  Cmax: 1230 ng/mL
  MRT last: 51 ± 11.1 h
  MRT inf: 66 ± 24.8 h
  Tmax: 5.67 ± 2.58 h
[3]; [24]
  AUC(0-t): 20000 ng·h/mL
  Cmax: 967 ± 176 ng/mL
  MRT last: 37.2 ± 11.4 h
  MRT inf: 40.5 ± 13.4 h
  Tmax: 4.33 ± 2.07 h
[3]; Sprague-Dawley, rat, plasma, po, 100 mg/kg, sorafenib 100 mg/kg after empagliflozin […] for 7 consecutive days
  half-life: 47.6 ± 32.2 h
[3]; Sprague-Dawley, rat, plasma, po, 100 mg/kg, sorafenib 100 mg/kg after henagliflozin 1 mg/kg for 7 consecutive days
  half-life: 28.6 ± 21.7 h
[3]; Sprague-Dawley, rat, plasma, po, 100 mg/kg, sorafenib 100 mg/kg by gavage, alone
  half-life: 18.7 ± 4.85 h
[3]; rats, after empagliflozin, versus control group
  decrease of CLz/F of sorafenib: 45%
[3]; [25]
  increase of AUC0–t of sorafenib: 84%
  increase of AUC0–∞ of sorafenib: 93%
  increase of Cmax of sorafenib: 92%
[3]; [26]
  increase of AUC0–t of sorafenib: 67%
  increase of AUC0–∞ of sorafenib: 80%
[3]; [27]
  CLz: 53.3 ± 33.5 mL/min/kg
  Vz: 201.55 ± 161.11 L/kg
[3]; [28]
  CLz: 46.8 ± 10.8 mL/min/kg
  Vz: 110.19 ± 73.12 L/kg
[3]; [29]
  CLz: 97 ± 43.2 mL/min/kg
  Vz: 93.83 ± 63.20 L/kg
Ugt2b7; rat intestine
  downregulation of mRNA expression of Ugt2b7: 68.3%
Ugt2b7; rat liver
  effect on the expression of Ugt2b7: did not significantly affect
[4]
  administered dose eliminated as oxidative metabolites: less than 5%
  administered dose removed from the body through glucuronidation: 15%
[5]; 95% confidence interval [0.55–0.87], P < 0.001
  HR (overall survival versus control group): 0.69
[5]; patients in the sorafenib group, phase 3 versus placebo
  median overall survival: 10.7 months
